Data on 5 compounds can be found in ChEMBL document CHEMBL3739331, “Synthesis and Bioactivities of Kanamycin B-Derived Cationic Amphiphiles” (J Med Chem, 2015).

Converted amounts (≈) assume the structure as drawn. The source made the active and inactive calls. The calls are words filed in the database; no cut-off is given here.

One data set has as its system Aspergillus nidulans. As to the kind of experiment: Antifungal activity against Aspergillus nidulans ATCC 38163 after 48 hrs by microbroth dilution method. It counts as functional. As to conditions: ATCC 38163, 48 h. The gist of the method:
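Filamentous fungus MIC by broth microdilution, run in duplicate. All compounds are read as MIC-0 (complete inhibition).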
In general terms: Dilution methods test growth across graded concentrations, often in twofold steps.

Data set [1] in a line: Hemolytic activity against mouse RBC at 100 to 500 ug/ml after 60 mins. The class given is ADME, cell-based. The following applies: erythrocyte, 1 h.
A further data set has as its system A549. As to the kind of experiment: Cytotoxicity against human A549 cells after 24 hrs by resazurin assay. It counts as cell-based. As to conditions: human, a549, 24 h.
Data set [2] can be described thus: Cytotoxicity against human BEAS2B cells after 24 hrs by resazurin assay. It counts as cell-based, BEAS-2B. As to conditions: human, beas-2b. A general note: Resazurin is reduced to fluorescent resorufin, in cell work by metabolically active cells.
In another data set the test system is Klebsiella pneumoniae. As to the kind of experiment: Antibacterial activity against Klebsiella pneumoniae ATCC 27736 by microdilution method. It counts as functional. In a few lines: (§1)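 Broth microdilution MIC against the named bacterial strain, reported in μg/mL; each determination run at least in duplicate.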
The nature of data set [3]: Activity of AAC(3)-4 (unknown origin) assessed as compound acetylation activity by Ellman's method.
A further data set deals with Bacillus subtilis. As to the kind of experiment: Antibacterial activity against Bacillus subtilis 168 by microdilution method. It counts as functional. The following applies: subsp. subtilis str. 168. The gist of the method: as §1
A further data set deals with Listeria monocytogenes. As to the kind of experiment: Antibacterial activity against Listeria monocytogenes ATCC 19115 by microdilution method. The class given is functional. The gist of the method:
as §1

Data set [4] relates to Mycolicibacterium smegmatis. Briefly: Antibacterial activity against Mycobacterium smegmatis MC2 155 by microdilution method. It counts as functional. The following applies: str. MC2 155. In a few lines:
(§2)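 Broth microdilution MIC, in μg/mL, against a panel of Gram-positive and Gram-negative strains. Run at least in duplicate.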

Data set [5] relates to Staphylococcus aureus. Briefly: Antibacterial activity against Staphylococcus aureus ATCC 29213 by microdilution method. The class given is functional. The gist of the method: as §1
In data set [6] the test system is Staphylococcus aureus. As to the kind of experiment: Antibacterial activity against Staphylococcus aureus NRS385 (USA 300) by microdilution method. It counts as functional. The gist of the method: as §2
The test system of data set [7] is Staphylococcus epidermidis. As to the kind of experiment: Antibacterial activity against Staphylococcus epidermidis ATCC 12228 by microdilution method. The class given is functional. In a few lines:
as §1

For a further data set, the system named is Acinetobacter baumannii. As to the kind of experiment: Antibacterial activity against Acinetobacter baumannii ATCC 19606 by microdilution method. The class given is functional. The gist of the method: as §1
For a further data set, the system named is Enterobacter cloacae. Briefly: Antibacterial activity against Enterobacter cloacae ATCC 13047 by microdilution method. The class given is functional. The gist of the method: as §1
Another data set has as its system Escherichia coli. Briefly: Antibacterial activity against Escherichia coli MC1061 by microdilution method. The class given is functional. The gist of the method:
as §2

A further data set concerns Salmonella enterica. Briefly: Antibacterial activity against Salmonella enterica ATCC 14028 by microdilution method. It counts as functional. The gist of the method: as §1
Data set [8] relates to Bacillus subtilis subsp. subtilis str. 168. Briefly: Activity of Bacillus subtilis 168 APH(2'')-1a assessed as compound phosphorylation activity by Ellman's method. (In Ellman's method for cholinesterases, released thiocholine reacts with DTNB.)
Data set [9] in a line: Activity of AAC(6')-1e/APH(2'')-1a (unknown origin) assessed as compound acetylation activity by Ellman's method.
The next data set deals with Serratia marcescens. As to the kind of experiment: Activity of Serratia marcescens AAC(6')-2d assessed as compound acetylation activity by Ellman's method.
Data set [10] has as its system Mycobacterium tuberculosis. As to the kind of experiment: Activity of Mycobacterium tuberculosis AAC(2')-1c assessed as compound acetylation activity by Ellman's method.
For data set [11], the system named is Mycobacterium tuberculosis. As to the kind of experiment: Activity of Mycobacterium tuberculosis Eis assessed as compound acetylation activity by Ellman's method.
For data set [12], the system named is Candida albicans. As to the kind of experiment: Antifungal activity against azole-resistant Candida albicans ATCC 10231 after 48 hrs by microbroth dilution method. The class given is functional. As to conditions: ATCC 10231, 48 h. The gist of the method: (§3)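 Yeast MIC by broth microdilution, run in duplicate. The aminoglycoside compounds are read as MIC-0 (complete inhibition). Azoles are read as MIC-2 (50% inhibition).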

Data set [13] concerns Candida albicans. Briefly: Antifungal activity against azole-resistant Candida albicans ATCC 64124 after 48 hrs by microbroth dilution method. The class given is functional. The following applies: ATCC 64124, 48 h. The gist of the method: as §3
Data set [14] deals with Candida albicans. Briefly: Antifungal activity against azole-susceptible Candida albicans ATCC MYA-2876 after 48 hrs by microbroth dilution method. It counts as functional. As to conditions: ATCC MYA-2876, 48 h. In a few lines: as §3
Data set [15] deals with Candida albicans. Briefly: Antifungal activity against azole-resistant Candida albicans ATCC 90819 after 48 hrs by microbroth dilution method. The class given is functional. The following applies: ATCC 90819, 48 h. The gist of the method: as §3
The subject of data set [16] is Candida albicans. As to the kind of experiment: Antifungal activity against azole-susceptible Candida albicans ATCC MYA-2310 after 48 hrs by microbroth dilution method. It counts as functional. The following applies: ATCC MYA-2310, 48 h. The gist of the method:
as §3

Data set [17] concerns Candida albicans. As to the kind of experiment: Antifungal activity against azole-resistant Candida albicans MYA-1237 after 48 hrs by microbroth dilution method. As to conditions: MYA-1237, 48 h. The class given is functional. The gist of the method:
as §3

For data set [18], the system named is Candida albicans. As to the kind of experiment: Antifungal activity against azole-resistant Candida albicans MYA-1003 after 48 hrs by microbroth dilution method. The class given is functional. The following applies: MYA-1003, 48 h. The gist of the method:
as §3

With `CCCCCCCCCCCCSC[C@H]1O[C@H](O[C@@H]2[C@@H](O)[C@H](O[C@H]3O[C@H](CN)[C@@H](O)C[C@H]3N)[C@@H](N)C[C@H]2N)[C@H](O)[C@@H](N)[C@@H]1O`, 7.8 µg/mL (≈ 12 µM) was the least that counted as inhibitory with Aspergillus nidulans (MIC).

Turning to `CCCCCCCCCCCCCCSC[C@H]1O[C@H](O[C@@H]2[C@@H](O)[C@H](O[C@H]3O[C@H](CN)[C@@H](O)C[C@H]3N)[C@@H](N)C[C@H]2N)[C@H](O)[C@@H](N)[C@@H]1O`, it took 7.8 µg/mL (≈ 11.5 µM) to inhibit growth in the data set on Aspergillus nidulans (MIC).

With `CCCCCCCCSC[C@H]1O[C@H](O[C@@H]2[C@@H](O)[C@H](O[C@H]3O[C@H](CN)[C@@H](O)C[C@H]3N)[C@@H](N)C[C@H]2N)[C@H](O)[C@@H](N)[C@@H]1O`, the MIC – broadly, the lowest concentration that inhibits growth of the organism – in the data set with Aspergillus nidulans was determined as 125 µg/mL (≈ 210 µM).

As for `CCCCCCCCCCSC[C@H]1O[C@H](O[C@@H]2[C@@H](O)[C@H](O[C@H]3O[C@H](CN)[C@@H](O)C[C@H]3N)[C@@H](N)C[C@H]2N)[C@H](O)[C@@H](N)[C@@H]1O`, the MIC with Aspergillus nidulans was 62.5 µg/mL (≈ 100 µM).

On to `CCCCCCCCCCSC[C@@H]1O[C@@H](O[C@@H]2[C@@H](O)[C@H](O[C@@H]3O[C@@H](CN)[C@H](O)[C@@H](O)[C@@H]3N)[C@@H](N)C[C@H]2N)[C@@H](O)[C@H](N)[C@H]1O` (stereo in doubt), for which the Activity entry (in data set [1]; in the data set on A549; in data set [2]) was “Non-toxic” each time. Further, the MIC in the data set on Klebsiella pneumoniae is greater than 128 µg/mL; against Bacillus subtilis, 128 µg/mL (≈ 200 µM); in the data set on Listeria monocytogenes it was 2 µg/mL (≈ 3.13 µM); in data set [4], 8 µg/mL (≈ 12.5 µM); against Staphylococcus aureus [5], 16 µg/mL (≈ 25 µM); in the data set with Staphylococcus aureus [6], 32 µg/mL (≈ 50 µM). Also, the MIC in data set [7] is greater than 128 µg/mL; with Acinetobacter baumannii it was greater than 128 µg/mL; in the data set with Enterobacter cloacae it was greater than 128 µg/mL; in the data set with Escherichia coli, greater than 128 µg/mL; against Salmonella enterica, greater than 128 µg/mL; against Candida albicans [12], 125 µg/mL (≈ 195 µM). The MIC against Candida albicans [13] was determined as 125 µg/mL (≈ 195 µM); with Candida albicans [14] it was 125 µg/mL (≈ 195 µM); against Candida albicans [15] it was 125 µg/mL (≈ 195 µM); in the data set with Candida albicans [16], 62.5 µg/mL (≈ 97.7 µM); against Candida albicans [17] it was 125 µg/mL (≈ 195 µM); with Candida albicans [18], 125 µg/mL (≈ 195 µM). The same compound showed an MIC against Aspergillus nidulans of no more than 1.95 µg/mL. Besides, the outcome (in data set [3]; in data set [8]; in data set [9]; in the data set with Serratia marcescens; in data set [10]; in data set [11]) was inactive.
